These entries were drawn from the full list.
Apaf1 activ: activates human Apaf-1 apoptosome. O14727. Apaf-1 apoptosome caspase-3 activation, DEVD-Rh110 fluorescence; active compounds read low. activity change, negative = activation, % at 20 µM. 330,000 tested, 0.31% active;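 active means activity change at or below -40% at 20 µM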
Target sequence (O14727 whole entry, looked up): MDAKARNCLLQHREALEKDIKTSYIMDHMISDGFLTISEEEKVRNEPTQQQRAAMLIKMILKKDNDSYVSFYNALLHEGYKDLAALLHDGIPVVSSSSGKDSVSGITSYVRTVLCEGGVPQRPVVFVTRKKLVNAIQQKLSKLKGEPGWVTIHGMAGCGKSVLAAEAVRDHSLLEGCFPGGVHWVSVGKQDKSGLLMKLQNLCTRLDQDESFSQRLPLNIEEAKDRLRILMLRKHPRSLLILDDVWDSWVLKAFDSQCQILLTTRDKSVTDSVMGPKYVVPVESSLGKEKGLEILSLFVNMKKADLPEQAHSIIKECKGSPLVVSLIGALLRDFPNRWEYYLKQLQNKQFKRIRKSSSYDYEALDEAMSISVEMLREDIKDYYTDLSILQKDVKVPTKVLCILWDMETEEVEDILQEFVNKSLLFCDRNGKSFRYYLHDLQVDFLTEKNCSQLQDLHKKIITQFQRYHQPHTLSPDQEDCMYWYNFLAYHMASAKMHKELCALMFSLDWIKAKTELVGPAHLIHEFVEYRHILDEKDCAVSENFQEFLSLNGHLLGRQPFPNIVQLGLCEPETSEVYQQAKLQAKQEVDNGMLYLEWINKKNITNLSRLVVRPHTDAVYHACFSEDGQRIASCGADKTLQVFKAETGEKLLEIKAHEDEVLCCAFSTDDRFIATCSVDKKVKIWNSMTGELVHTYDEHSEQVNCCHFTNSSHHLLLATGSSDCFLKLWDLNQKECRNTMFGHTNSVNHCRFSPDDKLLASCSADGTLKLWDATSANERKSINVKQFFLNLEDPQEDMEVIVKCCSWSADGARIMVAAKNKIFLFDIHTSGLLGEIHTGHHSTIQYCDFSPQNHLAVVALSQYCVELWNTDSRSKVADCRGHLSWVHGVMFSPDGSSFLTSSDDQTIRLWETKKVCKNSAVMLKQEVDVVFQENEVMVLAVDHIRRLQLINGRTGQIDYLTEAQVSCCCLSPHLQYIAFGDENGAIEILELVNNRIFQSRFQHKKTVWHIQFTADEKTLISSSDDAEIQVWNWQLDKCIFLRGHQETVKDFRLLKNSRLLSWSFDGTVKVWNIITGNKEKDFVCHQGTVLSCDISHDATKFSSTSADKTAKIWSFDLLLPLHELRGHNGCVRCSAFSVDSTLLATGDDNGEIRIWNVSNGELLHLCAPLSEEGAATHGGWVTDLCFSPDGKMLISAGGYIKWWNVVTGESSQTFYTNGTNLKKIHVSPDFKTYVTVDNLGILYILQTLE
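Material: reconstituted apoptosome of Apaf-1, cytochrome c, caspase-9, procaspase-3; times: 30 min preincubation, 50 min reaction, room temperature; measured by: fluorescence, 540 nm emission, 480 nm excitation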
Rh110 act interf: counter-screen for Apaf-1 activators: fluorescence interference. AID 504616. fluorescence interference (activity change), % at 20 µM, hits read low. Rh110 fluorescence interference, quenched caspase reaction, Ex480/Em540. 980 tested, under 10 active. shares compounds with Apaf1 activ;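 active means mean activity change at or below -40% when tested at 20 µM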
Apaf-1 act conf2: confirmation of human Apaf-1 activators; AID 504617; shares compounds with Apaf1 activ; 980 tested, 5% active; reconstituted apoptosome caspase-3 activity, DEVD-Rh110 fluorescence; active compounds read low; activity change, negative = activation, % at 20 µM;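 active means mean activity change at or below -40%, meaning activation of 40% or more, at 20 µM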
Fluor interf act: Apaf-1 activator counter-screen fluorescence artifact; shares compounds with Apaf1 activ; fluorescence interference counterscreen, Apaf-1 activator assay; EC50, µM; 55 tested, under 10 active; AID 588592; call rule not given here
Each line names hits and unclear results; the compound was inactive in the other large screens (follow-up assays come after a bar, where shown).

CCN(CC)CCN(C(=O)c1ccc(C(=O)c2ccccc2)cc1)c1nc2ccc(OC)cc2s1	none
CC1Cc2ccccc2N1CC(=O)Nc1ccc(S(=O)(=O)N(C)C)cc1 (configuration not stated)	Apaf1 activ -444 | Rh110 act interf inactive | Apaf-1 act conf2 inactive
CN1CCN(CCCN2c3ccccc3Sc3ccc(C(F)(F)F)cc32)CC1	none
C#CCOCCOCCOCCNc1nc(N2CCN(C(=O)CCCCCCCCCCNC(=O)[C@H](CO)n3cc(CCCCCN)nn3)CC2)nc(N2CCN(C(=O)CCCCCCCCCCNC(=O)[C@H](CCCN=C(N)N)n3cc(C[C@@H](C)CC)nn3)CC2)n1	none
Cc1cccc(Oc2nc(-c3ccccn3)nc3ccccc23)c1	Apaf1 activ -553 | Rh110 act interf inactive | Apaf-1 act conf2 inactive
COc1ccc(C[C@H]2CN3C(=NC[C@H]3Cc3ccccc3)N2CCNC(=O)c2ccc(C)c(Br)c2)cc1	none
COc1cc(CNc2ccc(O)cc2)cc(Br)c1OCc1ccccc1F	none
Oc1cccc(/C=N/Nc2cc(N3CCCC3)nc(N3CCCC3)n2)c1	none
CCCCCC#CCC#CCC#CCC#CCCCC(=O)O	none
CCOc1ccc(/C=N/OCC(=O)Nc2cc(S(=O)(=O)N3CCOCC3)ccc2OC)cc1	Apaf1 activ -54.6 | Rh110 act interf inactive | Apaf-1 act conf2 inactive
COc1ccc(CN2CCC(C(=O)Nc3ccc(Oc4cccnc4)cc3)CC2)cc1	none
Cc1cc(C)nc(NC(=O)CSc2nc3ccccc3o2)n1	Apaf1 activ -70.8 | Rh110 act interf inactive | Apaf-1 act conf2 inactive
COc1ccc(/C=C2\SC(=S)N(CCC(=O)Nc3ccc(C(=O)O)cc3)C2=O)cc1OC	Apaf1 activ -363.6 | Rh110 act interf inactive | Apaf-1 act conf2 -133.5 | Fluor interf act inactive
COc1ccccc1C1Nc2cccc3cccc(c23)N1	none
CCOc1cccc(CNc2ccc(O)cc2)c1OCc1ccccc1Cl	none
CCOc1ccc(OCC(=O)OCn2c(SC)nnc(C)c2=O)cc1	Apaf1 activ -75.9 | Rh110 act interf inactive | Apaf-1 act conf2 inactive
COc1ccc(C(=O)/C=C/Nc2cc(C)ccn2)cc1	Apaf1 activ -165.0 | Rh110 act interf inactive | Apaf-1 act conf2 inactive
O=C(NCCCN1CCc2ccccc2C1)C1CCN(c2nnc(-n3cccc3)s2)CC1	none
O=C(NCc1ccccc1)c1ccc2nc(-c3ccco3)c(-c3ccco3)nc2c1	none
CC(=O)N(C1=C(N)C(=O)c2ccccc2C1=O)c1ccccc1	none
CCSCCC(NC1=CC(=O)CC(C)(C)C1)C(=O)O (configuration not stated)	none
CC1=NN(c2ccc(S(=O)(=O)O)cc2Cl)C(=O)C1	none
CCCCc1oc2ccccc2c1C(=O)c1cc(I)c(OCCN(CC)CC)c(I)c1	none
CC1CC(=O)c2c(cc3c(-c4c(O)cc(O)c5c(O)c6c(cc45)OC(C)CC6=O)c(O)cc(O)c3c2O)O1 (configuration not stated)	none
Cc1ccc(N(CC(=O)N/N=C/c2ccc(OC3CSC3)cc2)S(=O)(=O)c2ccccc2)c(C)c1	none
CC[C@@H](C)[C@@H]1CN([C@@H](CN2CCC[C@H]2CN2C(N)=NC[C@H]2C(C)C)C(C)C)C(=N)N1CCCC1CCCC1	none
CCN(CC(=O)Nc1ccccc1OC)C(=O)CN1C(=O)NC(C)(c2ccccc2)C1=O (configuration not stated)	none
COc1ccc(C)cc1NC(=O)CN1C(=O)C2CC=CCC2C1=O (configuration not stated)	Apaf1 activ -315.2 | Rh110 act interf inactive | Apaf-1 act conf2 inactive
CCOC(=O)CNCCC(=O)c1ccc(Br)cc1	none
CC(C)=CCC/C(C)=C/CNC(=O)C[C@H]1C[C@H](C(=O)N2CCOCC2)[C@@]2(C)c3[nH]c4ccc(Cl)cc4c3CCN2C1=O	none
O=C(CSc1nnc(-c2ccncc2)n1CCc1ccccc1)N1CCCC1	Apaf1 activ -262.6 | Rh110 act interf inactive | Apaf-1 act conf2 inactive
CCc1ccccc1N1CSC2=C(C#N)C(c3cc(OC)c(OC)cc3OC)CC(=O)N2C1 (configuration not stated)	none
Cc1cccc(N(C(=O)Cn2nnc3ccccc32)C(C(=O)NCc2ccco2)c2ccncc2)c1 (configuration not stated)	Apaf1 activ -46.8 | Rh110 act interf inactive | Apaf-1 act conf2 inactive
COc1ccc(/C=C2/Sc3ccc(C(=O)NCCN4CCCCCC4)cc3NC2=O)cc1	none
CS(=O)(=O)c1nc(-c2ccc(Br)cc2)cc(-c2ccccc2)c1C#N	none
CN(C)S(=O)(=O)c1ccc(NC(=O)CN2CCCC2c2ccc3c(c2)OCCCO3)cc1 (configuration not stated)	none
CCOC(=O)c1c(-c2ccc(OC)cc2)oc2cc(Br)c(O)cc12	Apaf1 activ -62 | Rh110 act interf inactive | Apaf-1 act conf2 inactive
CCC(C)(C(=O)NC1CCCC1)N(C(=O)c1ccccn1)c1ccc(C)cc1 (configuration not stated)	Apaf1 activ -78 | Rh110 act interf inactive | Apaf-1 act conf2 inactive
O=C(OCC(=O)N1CCN(S(=O)(=O)c2ccccc2)CC1)c1ccc([N+](=O)[O-])o1	none
Fc1ccc(F)c(C2=NNC(=Nc3ccccc3F)SC2)c1	Apaf1 activ -44.9 | Rh110 act interf inactive | Apaf-1 act conf2 inactive
Cc1cc(=O)[nH]c(N/N=C/c2ccc(Cl)c([N+](=O)[O-])c2)n1	Apaf1 activ -73.4 | Rh110 act interf inactive | Apaf-1 act conf2 inactive
CCOc1cc(CNc2ccc(N(C)C)cc2)cc(Br)c1OCC(=O)NC(C)(C)C	none
O=C(Nc1ccc2c(c1)OCO2)[C@@H]1[C@@H]2C(=O)N(C3CCCCC3)C(=O)[C@@H]2C2c3ccccc3C=CN21 (some centres not stated)	none
CCN(CC)CCN(C(=O)c1ccc(C(C)=O)cc1)c1nc2ccc(Cl)cc2s1	Apaf1 activ -329 | Rh110 act interf inactive | Apaf-1 act conf2 inactive
COC(=O)C1=C(C)N(Cc2ccccc2)C(=NCc2cc(OC)c(OC)c(OC)c2)N[C@H]1CCc1ccccc1	none
CC(C)c1ccc(NC(=S)Nc2cccc3ccccc23)cc1	none
CN1CCCC1CCNc1ccc2sc3ccccc3c(=O)c2c1 (configuration not stated)	none
CCOc1ccc2oc(C(=O)N(C)CC(=O)Nc3ccc(OCC)c(OCC)c3)c(C)c2c1	Apaf1 activ -54.8 | Rh110 act interf inactive | Apaf-1 act conf2 inactive
C#CCOCCOCCOCCNc1nc(N2CCN(C(=O)CCCCCCCCCCNC(=O)[C@H](CCCCN)n3cc(C[C@@H](C)CC)nn3)CC2)nc(N2CCN(C(=O)CCCCCCCCCCNC(=O)[C@H](CCCN=C(N)N)n3cc(C[C@@H](C)CC)nn3)CC2)n1	none
Cc1cc(N2CCN(C)CC2)ccc1NC(=O)c1ccc(-c2ccc(Cl)cc2)o1	none
COc1ccc(CCN(C)C(=O)c2ccc(COc3ccccc3)o2)cc1OC	none
O=C1C(Cl)=C(NCCN2CCCCC2)C(=O)c2ccccc21	none
Cc1cc(C)nc(/N=c2/ssnc2Cl)c1	none
N#CC1=C(N)Oc2n[nH]c(-c3cccs3)c2C1c1ccsc1 (configuration not stated)	none
CCOCCCNc1nc2nc3ccc(C)cn3c(=O)c2cc1C(=O)NCC1CCCO1 (configuration not stated)	Apaf1 activ -69.0 | Rh110 act interf inactive | Apaf-1 act conf2 inactive
CC1CCCCC1NC(=O)Cn1nnc2ccccc2c1=O (configuration not stated)	Apaf1 activ -197.9 | Rh110 act interf inactive | Apaf-1 act conf2 inactive
CCN(CC)S(=O)(=O)c1ccc(/C=C/C(=O)OCC#N)cc1	Apaf1 activ -82 | Rh110 act interf inactive | Apaf-1 act conf2 inactive
Cc1cccc(NC(=O)c2sc3nc4c(c(-c5cccs5)c3c2N)CN(C)CC4)c1	none

High-throughput results from PubChem BioAssay.
